From ChEMBL document CHEMBL1130120, “N-arylpiperazinyl-N'-propylamino derivatives of heteroaryl amides as functional uroselective alpha 1-adrenoceptor antagonists” (J Med Chem, 1997)

Tests used:
[1] = target: T1, Alpha-1D adrenergic receptor (Rattus norvegicus, UniProt P23944); assay: Antagonistic activity against rat aorta for affinity estimates representative of the Alpha-1D adrenergic receptor; type: functional, tissue-based; conditions: read-out: pA2 (converted)
T1 sequence (P23944 whole entry): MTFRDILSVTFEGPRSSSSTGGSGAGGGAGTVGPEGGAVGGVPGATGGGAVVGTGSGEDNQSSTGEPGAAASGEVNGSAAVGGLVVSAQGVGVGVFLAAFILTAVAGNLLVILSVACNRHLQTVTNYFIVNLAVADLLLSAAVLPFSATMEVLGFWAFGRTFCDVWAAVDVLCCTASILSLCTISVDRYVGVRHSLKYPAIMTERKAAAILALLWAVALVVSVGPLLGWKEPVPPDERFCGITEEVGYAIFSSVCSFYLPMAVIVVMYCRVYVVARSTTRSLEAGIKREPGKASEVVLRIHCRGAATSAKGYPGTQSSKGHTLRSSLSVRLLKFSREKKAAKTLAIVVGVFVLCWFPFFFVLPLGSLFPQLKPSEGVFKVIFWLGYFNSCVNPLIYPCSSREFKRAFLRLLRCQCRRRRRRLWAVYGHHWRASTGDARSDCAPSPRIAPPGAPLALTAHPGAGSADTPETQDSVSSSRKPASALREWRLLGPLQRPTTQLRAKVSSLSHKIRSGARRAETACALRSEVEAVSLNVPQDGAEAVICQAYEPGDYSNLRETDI
Outline: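 Isolated smooth-muscle tissue with cumulative norepinephrine concentration–effect curves (rat aorta, human lower urinary tract). Affinity obtained by full Schild regression for some antagonists. […] Competitive, reversible interaction at a single subtype assumed.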

[2] = target: T2, Alpha-1A adrenergic receptor (Oryctolagus cuniculus, UniProt O02824); assay: Antagonistic activity against alpha 1A/1L receptor was assessed in a rabbit bladder neck functional assay; conditions: read-out: pA2 (converted)
T2 sequence (O02824 whole entry): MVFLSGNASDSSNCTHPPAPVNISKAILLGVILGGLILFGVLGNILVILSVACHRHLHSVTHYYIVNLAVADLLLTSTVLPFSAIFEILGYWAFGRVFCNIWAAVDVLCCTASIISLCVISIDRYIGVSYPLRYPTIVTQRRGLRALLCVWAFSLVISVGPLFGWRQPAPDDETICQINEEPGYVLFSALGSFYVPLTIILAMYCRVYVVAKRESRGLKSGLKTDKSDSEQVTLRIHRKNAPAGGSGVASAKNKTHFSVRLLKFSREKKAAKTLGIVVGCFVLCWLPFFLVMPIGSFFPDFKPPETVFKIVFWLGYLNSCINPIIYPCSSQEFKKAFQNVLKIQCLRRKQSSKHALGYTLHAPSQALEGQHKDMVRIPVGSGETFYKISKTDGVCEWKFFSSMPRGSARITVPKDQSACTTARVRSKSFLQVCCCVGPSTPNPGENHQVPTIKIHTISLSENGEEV

[3] = target: T3, Alpha-1A adrenergic receptor (Bos taurus, UniProt P18130); assay: In vitro for the displacement of [3H]prazosin binding to bovine Alpha-1A adrenergic receptor
T3 sequence (P18130 whole entry): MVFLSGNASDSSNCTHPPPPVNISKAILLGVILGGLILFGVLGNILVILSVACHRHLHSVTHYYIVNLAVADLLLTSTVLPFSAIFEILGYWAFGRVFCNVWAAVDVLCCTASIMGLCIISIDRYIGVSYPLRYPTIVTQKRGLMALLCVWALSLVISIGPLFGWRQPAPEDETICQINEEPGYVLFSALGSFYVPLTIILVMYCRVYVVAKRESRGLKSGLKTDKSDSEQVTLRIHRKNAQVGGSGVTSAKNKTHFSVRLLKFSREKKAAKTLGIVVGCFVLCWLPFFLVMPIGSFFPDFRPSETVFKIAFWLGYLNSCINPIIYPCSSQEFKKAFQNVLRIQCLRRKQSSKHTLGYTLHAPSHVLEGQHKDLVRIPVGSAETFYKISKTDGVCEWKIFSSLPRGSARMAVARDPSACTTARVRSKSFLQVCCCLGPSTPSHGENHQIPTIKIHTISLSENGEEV

| Structure (SMILES) | Kb [1] [nM] | Kb [2] [nM] | Ki [3] [nM] |
| --- | --- | --- | --- |
| CN(C)C(=O)c1cccnc1N1CCC(NCCOc2ccccc2OCC(F)(F)F)CC1 | 63.1 | 1.58 | 1.58 |
| CCOc1ccccc1N1CCN(CCCNc2ncccc2C(=O)N(C)C)CC1 | 7.94 | 0.501 | – |
| CNC(=O)c1cccnc1NCCCN1CCN(c2ccccc2OC)CC1 | 3.16 | 1 | – |
| CCOc1ccccc1OCCNC1CCN(c2ncccc2C(=O)N(C)C)CC1 | 15.8 | – | 3.16 |
| CN(C)C(=O)c1cccnc1NCCCN1CCN(c2ccccc2OC(F)(F)F)CC1 | 100 | 3.16 | – |
| CN(C)C(=O)c1cccnc1NCCCN1CCN(c2ccccc2OCC(F)(F)F)CC1 | 15.8 | 0.1 | – |
| Cc1cnccc1N1CCN(CCCNc2ncccc2C(=O)N(C)C)CC1 | – | 200 | – |
| COc1cc(F)ccc1N1CCN(CCCNc2c(C(=O)N(C)C)c[nH]c3c(Cl)cn[n+]2-3)CC1 | 158 | 0.794 | – |
| COc1ccccc1N1CCN(CCCNc2nc(C)cc(C)c2C(N)=O)CC1 | 39.8 | 10 | 1.58 |
| CN(C)C(=O)c1cccnc1NCCCN1CCN(c2ccccc2)CC1 | 15.8 | 6.31 | 2 |
| Cc1ccccc1N1CCN(CCCNc2ncccc2C(=O)N(C)C)CC1 | 10 | 2 | 0.794 |
| CN(C)C(=O)c1cccnc1NCCCN1CCN(c2ccccc2C#N)CC1 | 10 | 2 | – |
| COc1cc(F)ccc1N1CCN(CCCNc2c(C(=O)N(C)C)c[nH]c3ccn[n+]2-3)CC1 | 100 | 0.631 | – |
| COc1cc(F)ccc1N1CCN(CCCNc2c(C(=O)N(C)C)cnc3nc(C)ccc23)CC1 | 631 | 1.26 | – |
| COc1ccccc1N1CCN(CCCNc2ncncc2C(=O)N(C)C)CC1 | 50.1 | 3.98 | – |
| COc1ccc(N2CCN(CCCNc3ncccc3C(=O)N(C)C)CC2)c(OC)c1 | 1000 | 31.6 | – |
| COc1ccccc1N1CCN(CCCNc2ncccc2C(=O)C(C)(C)C)CC1 | 6.31 | – | 0.398 |
| COc1cc(F)ccc1N1CCN(CCCNc2c(C(=O)N(C)C)cnc3c(C#N)cccc23)CC1 | 398 | 1.26 | – |
| CN(C)C(=O)c1cccnc1NCCCN1CCN(c2ccccc2OCC(C)(C)C)CC1 | 50.1 | – | 0.794 |
| COc1ccccc1N1CCN(CCCNc2ccncc2C(=O)N(C)C)CC1 | 50.1 | 12.6 | 0.794 |
| COc1ccccc1N1CCN(CCCSc2ccccc2C(=O)N(C)C)CC1 | 12.6 | 2 | – |

| Structure (SMILES) | Kb [1] [nM] | Kb [2] [nM] | Ki [3] [nM] |
| --- | --- | --- | --- |
| CN(C)C(=O)c1cccnc1NCCCN1CCN(c2ccccc2Cc2ccccc2)CC1 | 79.4 | 6.31 | – |
| COc1cc2nc(N3CCN(C(=O)C4CCCO4)CC3)nc(N)c2cc1OC (racemic) [TERAZOSIN] | – | 20 | 2.51 |
| CC(C)(Cc1c[nH]c2ccc(Cl)cc12)NCCOc1ccccc1OCC1CC1 | – | 50.1 | 0.794 |
| COc1ccccc1N1CCN(CCCNc2ccccc2C(=O)N(C)C)CC1 | 15.8 | 1 | 0.398 |
| COc1ccccc1N1CCN(CCCNc2ncccc2C(N)=O)CC1 | 10 | – | 0.126 |
| Cc1nn(C)c2ncc(C(=O)N(C)C)c(NCCCN3CCN(c4ccc(F)cc4-c4ncco4)CC3)c12 | 200 | 0.126 | – |
| COc1cc(F)ccc1N1CCN(CCCNc2c(C(=O)N(C)C)cnc3c(C)cccc23)CC1 | 316 | 7.94 | – |
| CN(C)C(=O)c1cnc2c(c(C(C)(C)C)nn2C)c1NCCCN1CCN(c2ccccc2OCC(F)(F)F)CC1 | 63.1 | 2.51 | – |
| CC(C)c1ccccc1N1CCN(CCCNc2ncccc2C(=O)N(C)C)CC1 | 63.1 | 0.398 | – |
| COc1ccccc1N1CCN(CCCNc2ccncc2C(=O)N(C(C)C)C(C)C)CC1 | 251 | – | 1.58 |
| COc1ccccc1N1CCN(CCCNc2ncccc2C(=O)C2CC2)CC1 | 2 | 0.501 | – |
| COc1ccccc1N1CCN(CCCNc2ncccc2C(=O)N2CCCC2)CC1 | 20 | – | 0.794 |
| CN(C)C(=O)c1cnc2ccccc2c1NCCCN1CCN(c2ccccc2OCC(F)(F)F)CC1 | 100 | 3.98 | – |
| COc1ccccc1N1CCN(CCCNc2ncc(O)cc2C(=O)N(C)C)CC1 | 10 | 2 | – |
| COc1cc(F)ccc1N1CCN(CCCNc2c(C(=O)N(C)C)cnc3c2nc(C)n3C)CC1 | 79.4 | 0.631 | – |
| CN(C)C(=O)c1cccnc1NCCCN1CCN(c2ccccc2C(F)(F)F)CC1 | 316 | 12.6 | – |
| COc1ccccc1N1CCN(CCCNc2cccc(C)c2C(=O)N(C)C)CC1 | 63.1 | 3.16 | – |
| COc1ccccc1N1CCN(CCCNc2ccc(C)cc2C(=O)N(C)C)CC1 | 20 | 0.501 | – |
| COc1cc(O)ccc1N1CCN(CCCNc2ncccc2C(=O)N(C)C)CC1 | 79.4 | 12.6 | – |
| COc1ccccc1N1CCN(CCC(=O)Nc2ccccc2C(=O)N(C)C)CC1 | 63.1 | – | 1.58 |
| CCCc1ccccc1N1CCN(CCCNc2ncccc2C(=O)N(C)C)CC1 | 31.6 | 0.2 | – |

| Structure (SMILES) | Kb [1] [nM] | Kb [2] [nM] | Ki [3] [nM] |
| --- | --- | --- | --- |
| COc1ccccc1N1CCN(CCCNc2ncc(C#N)cc2C(=O)N(C)C)CC1 | 20 | 0.794 | – |
| COc1ccccc1N1CCN(CCCNc2ccccc2C(=O)c2ccccc2)CC1 | 10 | 31.6 | – |
| CN(C)C(=O)c1cccnc1N1CCC(NCCOc2ccccc2-c2cncnc2)CC1 | 2510 | 20 | – |
| COc1ccccc1N1CCN(CCCNc2c(C)c(=O)n(C)c(=O)n2C)CC1 | – | 3.98 | 0.501 |
| Cc1noc2ncc(C(=O)N(C)C)c(NCCCN3CCN(c4ccccc4OCC(F)(F)F)CC3)c12 | 79.4 | 1.58 | – |
| CN(C)C(=O)c1cccnc1NCCCN1CCN(c2ccccc2OCC2CC2)CC1 | 10 | 0.158 | 0.0794 |
| CN(C)C(=O)c1cnc2c(Cl)cccc2c1NCCCN1CCN(c2ccccc2OCC(F)(F)F)CC1 | 126 | 0.794 | – |
| Cc1ccc(N2CCN(CCCNc3ncccc3C(=O)N(C)C)CC2)c(-n2cccc2)c1 | 12.6 | 0.02 | – |
| COc1cc(C)ccc1N1CCN(CCCNc2ncccc2C(=O)N(C)C)CC1 | 39.8 | 0.794 | – |
| Cc1ccc(N(CC2=NCCN2)c2cccc(O)c2)cc1 [PHENTOLAMINE] | – | 6.31 | 0.794 |
| COc1ccccc1N1CCN(CCCNc2ccc(C(=O)N(C)C)cn2)CC1 | 31.6 | 25.1 | – |
| CNC(=O)c1cnc2c(c(C)nn2C)c1NCCCN1CCN(c2ccccc2OCC(F)(F)F)CC1 | 3.98 | 0.1 | – |
| CN(C)C(=O)c1cccnc1NCCCN1CCN(c2ccccc2O)CC1 | 63.1 | 5.01 | – |
| CN(C)C(=O)c1cccnc1NCCCN1CCN(c2ccccc2-c2ncco2)CC1 | 25.1 | 0.316 | – |
| Cc1cccc(C)c1N1CCN(CCCNc2ncccc2C(=O)N(C)C)CC1 | – | – | 7.94 |
| COc1ccccc1N1CCN(CCCOc2ccccc2C(=O)N(C)C)CC1 | 31.6 | 3.98 | – |
| CSc1ccccc1N1CCN(CCCNc2ncccc2C(=O)N(C)C)CC1 | 31.6 | 0.631 | – |
| COc1cc(F)ccc1N1CCN(CCCNc2c(C(=O)N(C)C)cnc3c(C(N)=O)cccc23)CC1 | 158 | 0.501 | – |
| CN(C)C(=O)c1cccnc1NCCCN1CCN(c2ccccc2C2CC2)CC1 | 63.1 | 0.631 | – |
